Values belong to the compound of their own block, whether it stands above or below them. Calls of active or inactive are those of the source. The rule behind the calls is not given here.
How the values were obtained:
[1] = target: Amyloid-beta precursor protein (Homo sapiens) (UniProt P05067); assay: Binding affinity to amyloid beta (1 to 42) aggregate in cortex of Alzheimer disease patient brain by autoradiography; conditions: tested as the 125I-labelled form
Method in brief: (§1)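 Human postmortem temporal-lobe paraffin sections were used: AD patient and normal control (person). They were deparaffinized (xylene, graded ethanol), held 30 min in PBS 0.2 M pH 7.4, incubated 1 h at room temperature with radiotracer (5 μCi/100 μL), washed 3 min in 40% ethanol, rinsed, dried and exposed to an imaging plate overnight.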

[2] = target: Amyloid-beta precursor protein (Homo sapiens) (UniProt P05067); assay: Binding affinity to amyloid beta (1 to 42) aggregate in white matter of Alzheimer disease patient brain by immunohistochemical staining using amyloid beta antibody BC05; format: tissue-based; conditions: tested as the 125I-labelled form
Method in brief: (§2)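 Plaque presence and location in the AD patient temporal-lobe sections were confirmed by immunohistochemistry with monoclonal anti-Aβ1-42 antibody BC05.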

[3] = Displacement of [125I]IMPY from amyloid beta (1 to 42) aggregate after 2 hrs by gamma counting
Method in brief: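 Competition binding in 1 mL PBS (0.2 M, pH 7.4). Aggregated Aβ1-42 fibrils (60 nM final) with [125I]IMPY and inhibitor at 10^-5 to 10^-10 M, added in ethanol. Nonspecific binding was defined with 1 μM IMPY. Incubated 2 h at 37 °C with shaking, then vacuum-filtered through glass fibre filters and the bound fraction gamma-counted. IC50 was converted to Ki by Cheng-Prusoff; triplicate, mean ± SD.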

[4] = target: Amyloid-beta precursor protein (Homo sapiens) (UniProt P05067); assay: Binding affinity to amyloid beta (1 to 42) aggregate in white matter of Alzheimer disease patient brain by autoradiography; format: tissue-based; conditions: tested as the 125I-labelled form; method in brief: as §1
[5] = target: Amyloid-beta precursor protein (Homo sapiens) (UniProt P05067); assay: Binding affinity to amyloid beta (1 to 42) aggregate in cortex of Alzheimer disease patient brain by immunohistochemical staining using amyloid beta antibody BC05; conditions: tested as the 125I-labelled form; method in brief: as §2
Bone [6] = assay: Biodistribution in ddY mouse bone at 10 uCi/100 uL, iv after 30 mins by gamma counting; format: ADME, organism-based, Bone element; conditions: in vivo, 0.5 h
Method in brief: (§3)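 Normal female ddY mice (5 weeks, about 20 g; n = 4 per group) received radiotracer iv. Organs were removed and weighed at 2–120 min and counted in a γ-counter. Percent dose per gram of wet tissue was calculated against diluted aliquots of the injected material and reported as mean ± SD.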

Intestine [7] = assay: Biodistribution in ddY mouse intestine at 10 uCi/100 uL, iv after 2 mins by gamma counting; format: ADME, organism-based; conditions: in vivo; method in brief: as §3
Heart [8] = assay: Biodistribution in ddY mouse heart at 10 uCi/100 uL, iv after 15 mins by gamma counting; format: ADME, organism-based; conditions: in vivo, 0.25 h; method in brief: as §3
Blood [9] = assay: Biodistribution in ddY mouse blood at 10 uCi/100 uL, iv after 30 mins by gamma counting; format: ADME, organism-based; conditions: in vivo, 0.5 h; method in brief: as §3
Heart [10] = assay: Biodistribution in ddY mouse heart at 10 uCi/100 uL, iv after 60 mins by gamma counting; format: ADME, organism-based; conditions: in vivo, 1 h; method in brief: as §3
Stomach [11] = assay: Biodistribution in ddY mouse stomach at 10 uCi/100 uL, iv after 60 mins by gamma counting; format: ADME, organism-based; conditions: in vivo, 1 h
Stomach [12] = assay: Biodistribution in ddY mouse stomach at 10 uCi/100 uL, iv after 15 mins by gamma counting; format: ADME, organism-based; conditions: in vivo, 0.25 h
Stomach [13] = assay: Biodistribution in ddY mouse stomach at 10 uCi/100 uL, iv after 2 mins by gamma counting; format: ADME, organism-based; conditions: in vivo
Liver [14] = assay: Biodistribution in ddY mouse liver at 10 uCi/100 uL, iv after 2 mins by gamma counting; format: ADME, organism-based; conditions: in vivo
Blood [15] = assay: Biodistribution in ddY mouse blood at 10 uCi/100 uL, iv after 60 mins by gamma counting; format: ADME, organism-based; conditions: in vivo, 1 h; method in brief: as §3
Brain [16] = assay: Biodistribution in ddY mouse brain at 10 uCi/100 uL, iv after 2 mins by gamma counting; format: ADME, organism-based; conditions: in vivo; method in brief: as §3
[17] = Partition coefficient, log D of the compound; format: physicochemical; conditions: octanol/water
Method in brief: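 Radiotracer partitioned between n-octanol and PBS: vortexed 3 min at room temperature, centrifuged 5 min at 3000 rpm. Weighed samples of the octanol (100 μL) and buffer (500 μL) layers were counted. log D is the log of the ratio of counts per gram, octanol versus PBS.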

Heart [18] = assay: Biodistribution in ddY mouse heart at 10 uCi/100 uL, iv after 30 mins by gamma counting; format: ADME, organism-based; conditions: in vivo, 0.5 h; method in brief: as §3
Spleen [19] = assay: Biodistribution in ddY mouse spleen at 10 uCi/100 uL, iv after 60 mins by gamma counting; format: ADME, organism-based; conditions: in vivo, 1 h
Blood [20] = assay: Biodistribution in ddY mouse blood at 10 uCi/100 uL, iv after 15 mins by gamma counting; format: ADME, organism-based; conditions: in vivo, 0.25 h; method in brief: as §3
Blood [21] = assay: Biodistribution in ddY mouse blood at 10 uCi/100 uL, iv after 2 mins by gamma counting; format: ADME, organism-based; conditions: in vivo; method in brief: as §3
Liver [22] = assay: Biodistribution in ddY mouse liver at 10 uCi/100 uL, iv after 30 mins by gamma counting; format: ADME, organism-based; conditions: in vivo, 0.5 h
Lung [23] = assay: Biodistribution in ddY mouse lung at 10 uCi/100 uL, iv after 60 mins by gamma counting; format: ADME, organism-based; conditions: in vivo, 1 h
Lung [24] = assay: Biodistribution in ddY mouse lung at 10 uCi/100 uL, iv after 15 mins by gamma counting; format: ADME, organism-based; conditions: in vivo, 0.25 h
Lung [25] = assay: Biodistribution in ddY mouse lung at 10 uCi/100 uL, iv after 2 mins by gamma counting; format: ADME, organism-based; conditions: in vivo
Brain [26] = assay: Biodistribution in ddY mouse brain at 10 uCi/100 uL, iv after 60 mins by gamma counting; format: ADME, organism-based; conditions: in vivo, 1 h; method in brief: as §3
Brain [27] = assay: Biodistribution in ddY mouse brain at 10 uCi/100 uL, iv after 15 mins by gamma counting; format: ADME, organism-based; conditions: in vivo, 0.25 h; method in brief: as §3
Lung [28] = assay: Biodistribution in ddY mouse lung at 10 uCi/100 uL, iv after 30 mins by gamma counting; format: ADME, organism-based; conditions: in vivo, 0.5 h
Kidney [29] = assay: Biodistribution in ddY mouse kidney at 10 uCi/100 uL, iv after 60 mins by gamma counting; format: ADME, organism-based; conditions: in vivo, 1 h
Spleen [30] = assay: Biodistribution in ddY mouse spleen at 10 uCi/100 uL, iv after 30 mins by gamma counting; format: ADME, organism-based; conditions: in vivo, 0.5 h
Stomach [31] = assay: Biodistribution in ddY mouse stomach at 10 uCi/100 uL, iv after 30 mins by gamma counting; format: ADME, organism-based; conditions: in vivo, 0.5 h
Bone [32] = assay: Biodistribution in ddY mouse bone at 10 uCi/100 uL, iv after 60 mins by gamma counting; format: ADME, organism-based, Bone element; conditions: in vivo, 1 h; method in brief: as §3
Intestine [33] = assay: Biodistribution in ddY mouse intestine at 10 uCi/100 uL, iv after 60 mins by gamma counting; format: ADME, organism-based; conditions: in vivo, 1 h; method in brief: as §3
Intestine [34] = assay: Biodistribution in ddY mouse intestine at 10 uCi/100 uL, iv after 30 mins by gamma counting; format: ADME, organism-based; conditions: in vivo, 0.5 h; method in brief: as §3
Kidney [35] = assay: Biodistribution in ddY mouse kidney at 10 uCi/100 uL, iv after 15 mins by gamma counting; format: ADME, organism-based; conditions: in vivo, 0.25 h
Bone [36] = assay: Biodistribution in ddY mouse bone at 10 uCi/100 uL, iv after 2 mins by gamma counting; format: ADME, organism-based, Bone element; conditions: in vivo; method in brief: as §3
Kidney [37] = assay: Biodistribution in ddY mouse kidney at 10 uCi/100 uL, iv after 2 mins by gamma counting; format: ADME, organism-based; conditions: in vivo
Liver [38] = assay: Biodistribution in ddY mouse liver at 10 uCi/100 uL, iv after 60 mins by gamma counting; format: ADME, organism-based; conditions: in vivo, 1 h
Spleen [39] = assay: Biodistribution in ddY mouse spleen at 10 uCi/100 uL, iv after 2 mins by gamma counting; format: ADME, organism-based; conditions: in vivo
Brain [40] = assay: Ratio of drug uptake in ddY mouse brain at 10 uCi/100 uL, iv after 2 mins to drug uptake in ddY mouse brain at 10 uCi/100 uL, iv after 60 mins; format: ADME, organism-based; conditions: in vivo
Method in brief: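 Normal female ddY mice (5 weeks, about 20 g) received the radiotracer iv, with groups of 4 per time point. At 2 and 60 min, brain and other organs were excised and weighed and counted in a γ-counter. %ID/g wet tissue was taken against diluted injectate aliquots. The ratio is brain %ID/g at 2 min divided by brain %ID/g at 60 min.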

Brain [41] = assay: Biodistribution in ddY mouse brain at 10 uCi/100 uL, iv after 30 mins by gamma counting; format: ADME, organism-based; conditions: in vivo, 0.5 h; method in brief: as §3
Heart [42] = assay: Biodistribution in ddY mouse heart at 10 uCi/100 uL, iv after 2 mins by gamma counting; format: ADME, organism-based; conditions: in vivo; method in brief: as §3
Liver [43] = assay: Biodistribution in ddY mouse liver at 10 uCi/100 uL, iv after 15 mins by gamma counting; format: ADME, organism-based; conditions: in vivo, 0.25 h
Kidney [44] = assay: Biodistribution in ddY mouse kidney at 10 uCi/100 uL, iv after 30 mins by gamma counting; format: ADME, organism-based; conditions: in vivo, 0.5 h
Intestine [45] = assay: Biodistribution in ddY mouse intestine at 10 uCi/100 uL, iv after 15 mins by gamma counting; format: ADME, organism-based; conditions: in vivo, 0.25 h; method in brief: as §3
Bone [46] = assay: Biodistribution in ddY mouse bone at 10 uCi/100 uL, iv after 15 mins by gamma counting; format: ADME, organism-based, Bone element; conditions: in vivo, 0.25 h; method in brief: as §3
Spleen [47] = assay: Biodistribution in ddY mouse spleen at 10 uCi/100 uL, iv after 15 mins by gamma counting; format: ADME, organism-based; conditions: in vivo, 0.25 h

Amyloid-beta precursor protein (Homo sapiens), sequence (P05067 whole entry): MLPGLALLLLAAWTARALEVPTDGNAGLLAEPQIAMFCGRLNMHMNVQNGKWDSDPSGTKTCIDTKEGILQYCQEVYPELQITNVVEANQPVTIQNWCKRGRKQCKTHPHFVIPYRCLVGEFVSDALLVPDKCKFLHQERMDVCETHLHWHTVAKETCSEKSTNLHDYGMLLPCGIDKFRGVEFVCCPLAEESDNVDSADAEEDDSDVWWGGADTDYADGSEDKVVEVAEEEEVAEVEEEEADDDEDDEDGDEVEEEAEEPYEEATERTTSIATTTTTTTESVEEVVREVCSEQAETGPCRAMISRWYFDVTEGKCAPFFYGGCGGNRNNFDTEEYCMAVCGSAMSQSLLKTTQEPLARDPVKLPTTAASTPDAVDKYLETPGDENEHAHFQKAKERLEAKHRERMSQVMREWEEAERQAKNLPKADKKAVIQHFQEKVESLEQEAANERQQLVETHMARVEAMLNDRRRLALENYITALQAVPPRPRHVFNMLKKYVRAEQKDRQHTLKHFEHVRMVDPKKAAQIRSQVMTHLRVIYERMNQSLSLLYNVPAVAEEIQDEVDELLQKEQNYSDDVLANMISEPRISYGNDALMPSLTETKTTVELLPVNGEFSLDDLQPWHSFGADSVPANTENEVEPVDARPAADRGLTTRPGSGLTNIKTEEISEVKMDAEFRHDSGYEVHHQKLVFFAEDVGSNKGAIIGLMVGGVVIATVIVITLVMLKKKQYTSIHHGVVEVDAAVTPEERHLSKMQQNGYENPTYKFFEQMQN

- Activity [1]: Active
- Activity [2]: Active
- Ki [3]: 2.8 nM
- Activity [4]: Active
- Activity [5]: Active
Compound: CNc1ccc(/C=C/C(=O)/C=C/c2ccc(I)cc2)cc1

- Drug uptake (Bone [6]): 2.08 % ID/g
- Drug uptake (Intestine [7]): 4.12 % ID/g
- Drug uptake (Heart [8]): 3.33 % ID/g
- Drug uptake (Blood [9]): 2.46 % ID/g
- Drug uptake (Heart [10]): 1.47 % ID/g
- Drug uptake (Stomach [11]): 3.98 % ID/organ
- Drug uptake (Stomach [12]): 7.39 % ID/organ
- Drug uptake (Stomach [13]): 6.28 % ID/organ
- Drug uptake (Liver [14]): 22.32 % ID/g
- Drug uptake (Blood [15]): 1.6 % ID/g
- Drug uptake (Brain [16]): 4.13 % ID/g
- logD [17]: 2.97
- Drug uptake (Heart [18]): 1.9 % ID/g
- Drug uptake (Spleen [19]): 1.93 % ID/g
- Drug uptake (Blood [20]): 3.89 % ID/g
- Drug uptake (Blood [21]): 5.38 % ID/g
- Drug uptake (Liver [22]): 14.07 % ID/g
- Drug uptake (Lung [23]): 1.86 % ID/g
- Drug uptake (Lung [24]): 6.34 % ID/g
- Drug uptake (Lung [25]): 12.3 % ID/g
- Drug uptake (Brain [26]): 0.9 % ID/g
- Drug uptake (Brain [27]): 1.51 % ID/g
- Drug uptake (Lung [28]): 3.38 % ID/g
- Drug uptake (Kidney [29]): 3.67 % ID/g
- Drug uptake (Spleen [30]): 4.46 % ID/g
- Drug uptake (Stomach [31]): 6 % ID/organ
- Drug uptake (Bone [32]): 2.33 % ID/g
- Drug uptake (Intestine [33]): 21.57 % ID/g
- Drug uptake (Intestine [34]): 17.5 % ID/g
- Drug uptake (Kidney [35]): 12.77 % ID/g
- Drug uptake (Bone [36]): 2.88 % ID/g
- Drug uptake (Kidney [37]): 12.95 % ID/g
- Drug uptake (Liver [38]): 6.88 % ID/g
- Drug uptake (Spleen [39]): 4.26 % ID/g
- Ratio (Brain [40]): 4.59
- Drug uptake (Brain [41]): 1.04 % ID/g
- Drug uptake (Heart [42]): 7.6 % ID/g
- Drug uptake (Liver [43]): 24.41 % ID/g
- Drug uptake (Kidney [44]): 7.13 % ID/g
- Drug uptake (Intestine [45]): 10.53 % ID/g
- Drug uptake (Bone [46]): 2.42 % ID/g
- Drug uptake (Spleen [47]): 6.19 % ID/g
Compound: CN(C)c1ccc(/C=C/C(=O)/C=C/c2ccc(OCCOCCOCC[18F])cc2)cc1

From ChEMBL document CHEMBL1765020, “Synthesis and structure-affinity relationships of novel dibenzylideneacetone derivatives as probes for β-amyloid plaques” (J Med Chem, 2011)
